High-throughput results: PubChem BioAssay, several laboratories
Compounds with a hit are over-represented: about 3.5% of the library has one in this group of screens.
PAFAH1B3 inh = PAFAH1B3 enzyme inhibitors, primary screen, biochemical, fluorescence polarization, human; Platelet-activating factor acetylhydrolase IB subunit alpha1 (Homo sapiens), Q15102; recombinant PAFAH1B3, FP-rhodamine probe; inhibition, % at 3.39 µM; actives 0.28% (n = 340,000);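 active = inhibition above the screen-wide average of all tested compounds plus 3 SD, cut at about 25% in these data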
PREPL inhibitor = PREPL enzyme inhibitors, primary screen, biochemical, fluorescence polarization; actives 0.68% (n = 320,000); inhibition, % at 5.96 µM; recombinant PREPL, fluorescence polarization activity-based probe; in the data active = inhibition above about 43%
Target sequence (Q4J6C6 whole entry, looked up): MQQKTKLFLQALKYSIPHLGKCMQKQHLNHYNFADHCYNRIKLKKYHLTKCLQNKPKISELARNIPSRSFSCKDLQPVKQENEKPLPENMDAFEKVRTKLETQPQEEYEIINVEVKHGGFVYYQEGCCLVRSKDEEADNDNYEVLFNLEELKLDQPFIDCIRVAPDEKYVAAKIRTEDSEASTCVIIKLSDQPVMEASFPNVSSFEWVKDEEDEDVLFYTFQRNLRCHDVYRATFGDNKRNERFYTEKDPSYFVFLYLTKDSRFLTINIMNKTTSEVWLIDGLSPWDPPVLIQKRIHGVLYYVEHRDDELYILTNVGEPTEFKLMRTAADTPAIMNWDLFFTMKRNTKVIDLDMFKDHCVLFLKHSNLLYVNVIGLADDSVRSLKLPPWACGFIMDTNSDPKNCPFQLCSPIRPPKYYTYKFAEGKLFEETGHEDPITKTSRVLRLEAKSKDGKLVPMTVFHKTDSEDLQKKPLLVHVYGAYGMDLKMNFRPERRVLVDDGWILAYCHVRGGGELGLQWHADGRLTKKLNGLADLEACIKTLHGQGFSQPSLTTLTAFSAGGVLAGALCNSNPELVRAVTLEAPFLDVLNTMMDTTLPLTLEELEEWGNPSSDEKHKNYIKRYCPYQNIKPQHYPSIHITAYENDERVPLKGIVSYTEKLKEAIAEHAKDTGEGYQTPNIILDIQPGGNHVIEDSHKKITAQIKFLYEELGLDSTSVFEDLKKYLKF
PAFAH1B2 FP inh = PAFAH1B2 enzyme inhibitors, primary screen, biochemical, fluorescence polarization, human | Platelet-activating factor acetylhydrolase IB subunit alpha2 (Homo sapiens), P68402 | recombinant PAFAH1B2, FP-rhodamine activity probe | inhibition, % at 3.39 µM | actives 1.2% (n = 340,000) | AID 492953, 2010;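 active = inhibition above the mean of all tested compounds plus 3 SD, cut at about 24% in these data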
Apaf1 inhib = inhibitors of human Apaf-1 apoptosome, primary screen, biochemical, DEVD-Rh110 fluorescence, uHTS; Apoptotic protease-activating factor 1 (Homo sapiens), O14727; reconstituted apoptosome caspase-3 activity; inhibition, % at 20 µM; actives 0.71% (n = 330,000); active = inhibition of at least 40% at 20 µM
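Assay system: Apoptosome proteins | Medium: pH 7.5 Hepes buffer with CHAPS, BSA, DTT | Also added: Cytochrome c and DEVD-Rh110 substrate | Times: 30 min plus 50 min, RT | Detection: Rhodamine 110 fluorescence at Ex 480/Em 540 nm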
pPAFAH inh = pPAFAH enzyme inhibitors, primary screen, biochemical, fluorescence polarization, human. Platelet-activating factor acetylhydrolase (Homo sapiens), Q13093. recombinant pPAFAH, FP-rhodamine probe fluorescence polarization. inhibition, % at 3.39 µM. actives 1.5% (n = 330,000);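 active = inhibition above the mean inhibition across the screen plus 3 SD, cut at about 25% in these data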;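 also: inhibitors block binding of the rhodamine activity-based probe so polarization drops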
PAFAH2 FP inh = PAFAH2 enzyme inhibitors, primary screen, biochemical, fluorescence polarization, human; recombinant PAFAH2, FP-rhodamine activity probe; inhibition, % at 3.39 µM; AID 492956, 2010; actives 0.99% (n = 340,000);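 active = inhibition above the mean over all tested compounds plus 3 SD, cut at about 30% in these data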;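 also: inhibitors block probe labeling of enzyme so polarization drops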
pPAFAH FP conf = pPAFAH (PLA2G7) enzyme inhibitors, confirmation, biochemical, fluorescence polarization, human; AID 463230, 2010; actives 72% (n = 2,300); inhibition, % at 3.39 µM; shares compounds with pPAFAH inh; recombinant pPAFAH, FP-Rh probe fluorescence polarization;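 active = mean inhibition of the triplicate above the hit cutoff set for the earlier primary screen, cut at about 25% in these data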
Large screens that a line does not name were inactive (follow-up assays come after a bar, where shown).

O=C(Cn1c2[n+](c3ccccc31)CC(O)CS2)c1ccccc1 (centres undefined)	none
CCCCCCCC(=O)NNC(=O)c1c(O)c2ccccc2[nH]c1=O	none
Cc1ccc(C)c(S(=O)(=O)N2CCN(C(=O)c3ccc(-n4cncn4)c([N+](=O)[O-])c3)CC2)c1	none
Cc1nonc1CC(=O)NC1CCCc2c1cnn2-c1ccc(F)cc1F (centres undefined)	none
CCCCNC(=O)c1sc(=S)n2c1[nH]c(=O)c1ccc(C(=O)NCCc3ccc(OC)c(OC)c3)cc12	pPAFAH inh 40 | pPAFAH FP conf 42
COC(=O)c1ccc(NN=Nc2ccc(C)cc2)cc1	none
COc1cccc(N=Nc2ccc(O)c3ncccc23)c1	pPAFAH inh 60 | pPAFAH FP conf 25
O=C1N[C@@H](c2ccccc2)COC(=O)[C@H](Cc2ccc(F)cc2)C/C=C\C[C@H]1CC(=O)N(CCO)Cc1ccccc1	none (no result: PREPL inhibitor, Apaf1 inhib, pPAFAH inh)
CC(CC(=O)Nc1nc2ccccc2[nH]1)n1ccnc1 (centres undefined)	none
COc1cc(OC)c(OC)cc1/C=C1\Oc2cc(OCC(=O)N3Cc4ccccc4C[C@H]3C(=O)O)ccc2C1=O	pPAFAH inh 37 | pPAFAH FP conf 44
Cc1cccc(NC(=O)CN2CCN(C(=O)CNC(=O)Cc3cccc4ccccc34)CC2)c1C	pPAFAH inh 48 | pPAFAH FP conf inactive
O=C(OC(C(=O)NCC1CCCO1)c1ccc(F)cc1)c1ccco1 (centres undefined)	none
CCCCN1CC(O)=C(c2nc(-c3ccc(Cl)cc3)cs2)C1=N	none
CCNc1ccc(Br)cc(C(=O)/C=C/c2ccc3c(c2)OCO3)c1=O	pPAFAH inh 48, PAFAH2 FP inh 36 | pPAFAH FP conf inactive
O=c1c2c([nH]n1-c1ccccc1)CCSC2	none
COc1ccc(NC(=O)COC(=O)c2ccc3c(c2)OCCO3)cc1OC	none
COc1ccc(CNS(=O)(=O)c2ccccc2Br)cc1	none (no result: PAFAH1B3 inh, PAFAH1B2 FP inh, PAFAH2 FP inh)
COc1ccccc1-c1nc2c3ccccc3nc(=S)n2[nH]1	none
O=C(O)CCNc1ccc(NCCC(=O)O)c2c1C(=O)c1ccccc1C2=O	pPAFAH inh 62, PAFAH2 FP inh 46 | pPAFAH FP conf inactive
Cc1ccc(C(=O)Nc2ccc(N3CCN(C)CC3)nc2)cc1	none
CCNc1ccc(Br)cc(C(=O)/C=C/c2c(Cl)cccc2Cl)c1=O	pPAFAH inh 44, PAFAH2 FP inh 36 | pPAFAH FP conf 28
CN(C)c1ccnc(SCc2ccccc2Cl)c1C#N	pPAFAH inh 35 | pPAFAH FP conf inactive
Oc1ccc(/C=N/n2c(COc3ccccc3)n[nH]c2=S)c(O)c1	none
COc1ccc(CCn2c(N)c(C(=O)NCc3ccco3)c3nc4ccccc4nc32)cc1	none
CC(=O)COc1c(-c2ccco2)oc2ccccc2c1=O	none (no result: PREPL inhibitor, pPAFAH inh)
CC1=CCC2C(=O)N(c3ccccc3OC(=O)c3ccccc3F)C(=O)C2C1 (centres undefined)	none
NC(=S)NN=Cc1ccc(-c2ccc(S(=O)(=O)Nc3ncccn3)cc2)o1	PAFAH1B3 inh 31, pPAFAH inh 40, PAFAH2 FP inh 34 | pPAFAH FP conf inactive
COc1ccc(CC(=O)NC2CCS(=O)(=O)C2)cc1 (centres undefined)	none
CCOC(=O)C[C@H]1c2cc(F)ccc2S(=O)(=O)N1C1CCCC1	none
O=C(COc1ccccc1)N1CCc2ccccc21	none
O=C(N/N=C/c1ccccc1)c1ccc(-c2ccccc2)cc1	pPAFAH inh 69 | pPAFAH FP conf inactive
CCN(CC)c1ccc(N2C(=O)CSC2=S)cc1	pPAFAH inh 48 | pPAFAH FP conf inactive
O=C(CN1C(=O)CSC1=O)NCc1ccccc1	pPAFAH inh 78 | pPAFAH FP conf inactive
COc1cc([N+](=O)[O-])cc(/C=N/NC(=O)c2cc(-c3ccccc3)nc3ccccc23)c1O	pPAFAH inh 36 | pPAFAH FP conf 35
Cc1ccc(NS(=O)(=O)c2ccc(N3CCN(c4ccc(O)cc4)CC3)c([N+](=O)[O-])c2)c(C)c1	pPAFAH inh 57 | pPAFAH FP conf 46
C=CC(C)(C)c1c(O)c(CC=C(C)C)c(O)c2c(=O)c3ccc(O)c(O)c3oc12	pPAFAH inh 45 | pPAFAH FP conf 49
O=c1[nH]c(Cc2cccc(C(F)(F)F)c2)nc2ccccc12	none
COc1ccc(OCC(=O)Nc2ccc(N3CCN(C(=O)c4ccccc4C)CC3)cc2)cc1	none
COc1cc(C(=S)N2CCN(c3ccccc3Cl)CC2)cc(O)c1O	pPAFAH inh 42 | pPAFAH FP conf 64
Cn1c(=O)n(CCCOc2ccc(Cl)cc2)c2ccccc21	none
COc1ccc(NS(=O)(=O)c2cccc(C(=O)NN=Cc3cc(Br)c(O)c(Br)c3)c2)cc1	pPAFAH inh 61 | pPAFAH FP conf 69
CC(=O)C(Sc1nnnn1-c1ccc(O)cc1)c1ccccc1 (centres undefined)	none
CCOC(=O)c1ccc(N/C=C\C(=O)c2cccc(OC)c2)cc1	none
CN(C)c1ccc(CNc2ccc3c(c2)ncn3C)cc1	none (no result: PAFAH1B3 inh, PAFAH1B2 FP inh, PAFAH2 FP inh)
Cc1snc(SCc2cccc(Cl)c2)c1C#N	none
CCCCC(=O)Nc1ncc(S(=O)(=O)c2ccc([N+](=O)[O-])cc2)s1	none
CCOC(=O)N1CCN(C(=O)CCN2C(=O)COc3ccc(C)cc32)CC1	pPAFAH inh 78 | pPAFAH FP conf inactive
CCCCN(CC)c1nc(N)c(C#N)c(CC#N)c1C#N	none
Cc1cc2c(cc(C(=O)OCC(=O)NC3CCCCC3)n2C)o1	none (no result: PREPL inhibitor, Apaf1 inhib, pPAFAH inh)
Cc1cccc(N2CCN(C(=O)c3ccc(CS(=O)Cc4cccc(Cl)c4)o3)CC2)c1C (centres undefined)	pPAFAH inh 43 | pPAFAH FP conf inactive
Cc1ccc(NC(=O)CSc2nnc(-c3ccco3)c(-c3ccco3)n2)cc1	pPAFAH inh 48 | pPAFAH FP conf 29
COc1ccc(OC)c(C2C(C#N)=C(N)Oc3cc(N)ccc32)c1 (centres undefined)	pPAFAH inh 36 | pPAFAH FP conf inactive
Cc1ccc(NC(=O)CN2C(=O)N/C(=C/c3cccn3-c3ccc(C(=O)O)cc3)C2=O)cc1	pPAFAH inh 71, PAFAH2 FP inh 53 (no result: Apaf1 inhib) | pPAFAH FP conf 41
O=C1COc2ccc(C(=O)COC(=O)/C=C/c3ccc(Br)o3)cc2N1	pPAFAH inh 39 | pPAFAH FP conf inactive
COc1ccccc1C(CNC(=O)CNC(=O)c1ccc(Cl)c(Cl)c1)N1CCCC1 (centres undefined)	none
COc1cc2cc(Oc3ccc4ccc(=O)oc4c3)c(=O)oc2cc1O[C@@H]1O[C@H](CO)[C@@H](O)[C@H](O)[C@H]1O	pPAFAH inh 50 | pPAFAH FP conf inactive
